Assay results: ChEMBL document CHEMBL1134346, “Labeling and evaluation of N-[11C]methylated quinoline-2-carboxamides as potential radioligands for visualization of peripheral benzodiazepine receptors” (J Med Chem, 2001)

Columns and labels:
Rattus norvegicus [1] = organism: Rattus norvegicus; test: Tissue (pituitary) distribution in Albino male CD rats after 90 minutes expressed as percent of injected dose per gram of organ.; assay type: ADME, organism-based, Pituitary gland; conditions: in vivo, 1.5 h
Summary of the method: (§1)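 Male albino CD rats (225-250 g) received the 11C-labelled radioligand in saline by tail-vein injection. Three rats per time point were decapitated under light ether anaesthesia at 5, 15, 30, 60 or 90 min. Blood was collected heparinized and plasma separated by centrifugation. The pituitary was dissected from the brain. Lung, liver (three-lobe pieces) and right deltoid muscle were sampled, washed in cold saline, gamma-counted and weighed. Results are %I.D./g.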

Rattus norvegicus [2] = organism: Rattus norvegicus; test: Tissue (pituitary) distribution in Albino male CD rats after 5 minutes expressed as percent of injected dose per gram of organ.; assay type: ADME, organism-based, Pituitary gland; conditions: in vivo; summary of the method: as §1
Rattus norvegicus [3] = organism: Rattus norvegicus; test: Tissue (muscle) distribution in Albino male CD rats after 5 minutes expressed as percent of injected dose per gram of organ.; assay type: ADME, organism-based; conditions: in vivo; summary of the method: as §1
Rattus norvegicus [4] = organism: Rattus norvegicus; test: Tissue (lung) concentration of radioactivity at 30 min post-injection into Albino male CD rats with vehicle.; assay type: ADME, organism-based; conditions: in vivo, 0.5 h
Summary of the method: (§2)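 Blocking study in male albino CD rats, five per group. Immediately before the 11C radioligand (in saline, i.v. tail vein), rats received 30 µL tail-vein PK 11195 (5 mg/kg; 1.4-1.6 mg) in DMSO:EtOH 1:1, or vehicle. Rats were decapitated at 30 min. Tissues were dissected, washed, gamma-counted and weighed as in the biodistribution study. Results are %I.D./g.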

Rattus norvegicus [5] = organism: Rattus norvegicus; test: Tissue (adrenal gland) distribution in Albino male CD rats after 90 minutes expressed as percent of injected dose per gram of organ.; assay type: ADME, organism-based; conditions: in vivo, 1.5 h
Summary of the method: (§3)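 Radioligand given in saline into tail vein of male albino CD rats (225-250 g); 100-200 µCi per animal, 1-2 Ci/µmol at injection depending on radioligand. Three rats per time point were decapitated under light ether anaesthesia. Blood, plasma, brain regions and washed organs were weighed and gamma-counted. Uptake is %I.D./g tissue, mean ± SD.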

Rattus norvegicus [6] = organism: Rattus norvegicus; test: Tissue (heart) distribution in Albino male CD rats after 15 minutes expressed as percent of injected dose per gram of organ.; assay type: ADME, organism-based; conditions: in vivo, 0.25 h; summary of the method: as §3
Rattus norvegicus [7] = organism: Rattus norvegicus; test: Tissue (blood) distribution in Albino male CD rats after 60 minutes expressed as percent of injected dose per gram of organ.; assay type: ADME, organism-based; conditions: in vivo, 1 h; summary of the method: as §3
Rattus norvegicus [8] = organism: Rattus norvegicus; test: Tissue (cortex) distribution in Albino male CD rats after 60 minutes expressed as percent of injected dose per gram of organ.; assay type: ADME, organism-based; conditions: in vivo, 1 h; summary of the method: as §3
Rattus norvegicus [9] = organism: Rattus norvegicus; test: Tissue (adrenal gland) distribution in Albino male CD rats after 60 minutes expressed as percent of injected dose per gram of organ.; assay type: ADME, organism-based; conditions: in vivo, 1 h; summary of the method: as §3
Rattus norvegicus [10] = organism: Rattus norvegicus; test: Tissue (testicle) distribution in Albino male CD rats after 5 minutes expressed as percent of injected dose per gram of organ.; assay type: ADME, organism-based; conditions: in vivo; summary of the method: as §1
Rattus norvegicus [11] = organism: Rattus norvegicus; test: Tissue (cerebellum) distribution in Albino male CD rats after 60 minutes expressed as percent of injected dose per gram of organ.; assay type: ADME, organism-based; conditions: in vivo, 1 h; summary of the method: as §3
Rattus norvegicus [12] = organism: Rattus norvegicus; test: Tissue (plasma) distribution in Albino male CD rats after 60 minutes expressed as percent of injected dose per gram of organ.; assay type: ADME, organism-based; conditions: in vivo, 1 h; summary of the method: as §1
[13] = target: Translocator protein (Rattus norvegicus) (UniProt P16257); test: Tissue (lung) concentration of radioactivity at 30 min post-injection into Albino male CD rats after pretreatment with cold PK 11195.; assay type: functional; summary of the method: as §2
Rattus norvegicus [14] = organism: Rattus norvegicus; test: Tissue (liver) concentration of radioactivity at 30 min post-injection into Albino male CD rats with vehicle.; assay type: ADME, organism-based; conditions: in vivo, 0.5 h
Summary of the method: (§4)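 Separate groups of five rats received tail-vein PK 11195 (1.4-1.6 mg; 5 mg/kg) in 30 µL DMSO:EtOH 1:1, or vehicle alone, immediately before iv radioligand (90-170 µCi in saline, 0.9-1 Ci/µmol). Rats were decapitated at 30 min and tissues gamma-counted; values are %I.D./g.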

[15] = target: Translocator protein (Rattus norvegicus) (UniProt P16257); test: Tissue (heart) concentration of radioactivity at 30 min post-injection into Albino male CD rats after pretreatment with cold PK 11195.; assay type: functional; summary of the method: as §4
[16] = target: Translocator protein (Rattus norvegicus) (UniProt P16257); test: Tissue (spleen) concentration of radioactivity at 30 min post-injection into Albino male CD rats after pretreatment with cold PK 11195.; assay type: functional, tissue-based; summary of the method: as §2
Rattus norvegicus [17] = organism: Rattus norvegicus; test: Tissue (cerebellum) distribution in Albino male CD rats after 90 minutes expressed as percent of injected dose per gram of organ.; assay type: ADME, organism-based; conditions: in vivo, 1.5 h; summary of the method: as §3
Rattus norvegicus [18] = organism: Rattus norvegicus; test: Tissue (intestine) distribution in Albino male CD rats after 60 minutes expressed as percent of injected dose per gram of organ.; assay type: ADME, organism-based; conditions: in vivo, 1 h; summary of the method: as §3
Rattus norvegicus [19] = organism: Rattus norvegicus; test: Tissue (muscle) concentration of radioactivity at 30 min post-injection into Albino male CD rats with vehicle.; assay type: ADME, organism-based; conditions: in vivo, 0.5 h; summary of the method: as §2
[20] = target: Translocator protein (Rattus norvegicus) (UniProt P16257); test: Tissue (muscle) concentration of radioactivity at 30 min post-injection into Albino male CD rats after pretreatment with cold PK 11195.; assay type: functional; summary of the method: as §2
[21] = target: Translocator protein (Rattus norvegicus) (UniProt P16257); test: Tissue (adrenal gland) concentration of radioactivity at 30 min post-injection into Albino male CD rats after pretreatment with cold PK 11195.; assay type: functional, tissue-based; summary of the method: as §4
Rattus norvegicus [22] = organism: Rattus norvegicus; test: Tissue (blood) distribution in Albino male CD rats after 15 minutes expressed as percent of injected dose per gram of organ.; assay type: ADME, organism-based; conditions: in vivo, 0.25 h; summary of the method: as §3
Rattus norvegicus [23] = organism: Rattus norvegicus; test: Tissue (kidney) distribution in Albino male CD rats after 30 minutes expressed as percent of injected dose per gram of organ.; assay type: ADME, organism-based; conditions: in vivo, 0.5 h; summary of the method: as §3
Rattus norvegicus [24] = organism: Rattus norvegicus; test: Tissue (pituitary) distribution in Albino male CD rats after 15 minutes expressed as percent of injected dose per gram of organ.; assay type: ADME, organism-based, Pituitary gland; conditions: in vivo, 0.25 h; summary of the method: as §1
Rattus norvegicus [25] = organism: Rattus norvegicus; test: Tissue (spleen) distribution in Albino male CD rats after 30 minutes expressed as percent of injected dose per gram of organ.; assay type: ADME, organism-based; conditions: in vivo, 0.5 h; summary of the method: as §1
Rattus norvegicus [26] = organism: Rattus norvegicus; test: Tissue (testicle) distribution in Albino male CD rats after 90 minutes expressed as percent of injected dose per gram of organ.; assay type: ADME, organism-based; conditions: in vivo, 1.5 h
Rattus norvegicus [27] = organism: Rattus norvegicus; test: Tissue (liver) distribution in Albino male CD rats after 15 minutes expressed as percent of injected dose per gram of organ.; assay type: ADME, organism-based; conditions: in vivo, 0.25 h; summary of the method: as §3
Rattus norvegicus [28] = organism: Rattus norvegicus; test: Tissue (liver) distribution in Albino male CD rats after 60 minutes expressed as percent of injected dose per gram of organ.; assay type: ADME, organism-based; conditions: in vivo, 1 h; summary of the method: as §1
Rattus norvegicus [29] = organism: Rattus norvegicus; test: Tissue (cerebellum) distribution in Albino male CD rats after 30 minutes expressed as percent of injected dose per gram of organ.; assay type: ADME, organism-based; conditions: in vivo, 0.5 h; summary of the method: as §3
Rattus norvegicus [30] = organism: Rattus norvegicus; test: Tissue (liver) distribution in Albino male CD rats after 30 minutes expressed as percent of injected dose per gram of organ.; assay type: ADME, organism-based; conditions: in vivo, 0.5 h; summary of the method: as §1
Rattus norvegicus [31] = organism: Rattus norvegicus; test: Tissue (adrenal gland) distribution in Albino male CD rats after 5 minutes expressed as percent of injected dose per gram of organ.; assay type: ADME, organism-based; conditions: in vivo; summary of the method: as §3
Rattus norvegicus [32] = organism: Rattus norvegicus; test: Tissue (plasma) distribution in Albino male CD rats after 90 minutes expressed as percent of injected dose per gram of organ.; assay type: ADME, organism-based; conditions: in vivo, 1.5 h; summary of the method: as §1
Rattus norvegicus [33] = organism: Rattus norvegicus; test: Tissue (spleen) distribution in Albino male CD rats after 15 minutes expressed as percent of injected dose per gram of organ.; assay type: ADME, organism-based; conditions: in vivo, 0.25 h
Rattus norvegicus [34] = organism: Rattus norvegicus; test: Tissue (blood) distribution in Albino male CD rats after 30 minutes expressed as percent of injected dose per gram of organ.; assay type: ADME, organism-based; conditions: in vivo, 0.5 h; summary of the method: as §3
Rattus norvegicus [35] = organism: Rattus norvegicus; test: Tissue (intestine) distribution in Albino male CD rats after 90 minutes expressed as percent of injected dose per gram of organ.; assay type: ADME, organism-based; conditions: in vivo, 1.5 h; summary of the method: as §3
Rattus norvegicus [36] = organism: Rattus norvegicus; test: Tissue (testicle) distribution in Albino male CD rats after 60 minutes expressed as percent of injected dose per gram of organ.; assay type: ADME, organism-based; conditions: in vivo, 1 h; summary of the method: as §1
Rattus norvegicus [37] = organism: Rattus norvegicus; test: Tissue (lung) distribution in Albino male CD rats after 30 minutes expressed as percent of injected dose per gram of organ.; assay type: ADME, organism-based; conditions: in vivo, 0.5 h; summary of the method: as §1
Rattus norvegicus [38] = organism: Rattus norvegicus; test: Tissue (cortex) distribution in Albino male CD rats after 90 minutes expressed as percent of injected dose per gram of organ.; assay type: ADME, organism-based; conditions: in vivo, 1.5 h; summary of the method: as §3
Rattus norvegicus [39] = organism: Rattus norvegicus; test: Tissue (heart) distribution in Albino male CD rats after 30 minutes expressed as percent of injected dose per gram of organ.; assay type: ADME, organism-based; conditions: in vivo, 0.5 h; summary of the method: as §3
[40] = target: Translocator protein (Rattus norvegicus) (UniProt P16257); test: Tissue (pituitary) concentration of radioactivity at 30 min post-injection into Albino male CD rats after pretreatment with cold PK 11195.; assay type: functional, tissue-based; conditions: Pituitary gland; summary of the method: as §2

Sequence of Translocator protein (Rattus norvegicus) (P16257 whole entry, looked up): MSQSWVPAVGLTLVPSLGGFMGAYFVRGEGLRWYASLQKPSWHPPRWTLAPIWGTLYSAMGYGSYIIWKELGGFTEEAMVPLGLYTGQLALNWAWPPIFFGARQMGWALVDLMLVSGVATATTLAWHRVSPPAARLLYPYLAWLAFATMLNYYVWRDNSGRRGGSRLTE

`Cc1c(C(=O)N(C)Cc2ccccc2)nc2ccccc2c1-c1ccccc1` showed an I.D./g (Rattus norvegicus [1]) of 0.15%, an I.D./g (Rattus norvegicus [2]) of 0.33% and an I.D./g (Rattus norvegicus [3]) of 0.19%. The I.D./g (Rattus norvegicus [4]) was 0.35%, the I.D./g (Rattus norvegicus [5]) was 3.74% and the I.D./g (Rattus norvegicus [6]) was 2.62%. For the same compound, the I.D./g (Rattus norvegicus [7]) was 0.06%, the I.D./g (Rattus norvegicus [8]) was 0.06% and the I.D./g (Rattus norvegicus [9]) was 4%. It also gave an I.D./g (Rattus norvegicus [10]) of 0.06%, an I.D./g (Rattus norvegicus [11]) of 0.08% and an I.D./g (Rattus norvegicus [12]) of 0.05%. The I.D./g [13] was less than 0.05%, the I.D./g (Rattus norvegicus [14]) was 0.08% and the I.D./g [15] was less than 0.04%. The I.D./g [16] was less than 0.02%, the I.D./g (Rattus norvegicus [17]) was 0.09% and the I.D./g (Rattus norvegicus [18]) was 0.62%. The I.D./g (Rattus norvegicus [19]) was 0.03%, the I.D./g [20] was greater than 0.02% and the I.D./g [21] was less than 0.17%. It also gave an I.D./g (Rattus norvegicus [22]) of 0.09%, an I.D./g (Rattus norvegicus [23]) of 1.05% and an I.D./g (Rattus norvegicus [24]) of 0.49%. For the same compound, the I.D./g (Rattus norvegicus [25]) was 1.46%, the I.D./g (Rattus norvegicus [26]) was 0.2% and the I.D./g (Rattus norvegicus [27]) was 0.59%. It also gave an I.D./g (Rattus norvegicus [28]) of 0.41%, an I.D./g (Rattus norvegicus [29]) of 0.12% and an I.D./g (Rattus norvegicus [30]) of 0.43%. The I.D./g (Rattus norvegicus [31]) was 0.77%, the I.D./g (Rattus norvegicus [32]) was 0.05% and the I.D./g (Rattus norvegicus [33]) was 1.27%. It also gave an I.D./g (Rattus norvegicus [34]) of 0.06%, an I.D./g (Rattus norvegicus [35]) of 0.68% and an I.D./g (Rattus norvegicus [36]) of 0.15%. For the same compound, the I.D./g (Rattus norvegicus [37]) was 2%, the I.D./g (Rattus norvegicus [38]) was 0.05% and the I.D./g (Rattus norvegicus [39]) was 2.58%. The I.D./g [40] was greater than 0.09%.
